These results are taken from ChEMBL document CHEMBL1143844, “Biochemical studies on the mechanism of human immunodeficiency virus type 1 reverse transcriptase resistance to 1-(beta-D-dioxolane)thymine triphosphate” (Antimicrob Agents Chemother, 2007).

Assay [1] in a line: Inhibition of HIV1 reverse transcriptase 41L/69S-SG/184V/210W/215Y mutant in presence of 5 mM ATP by heteropolymeric DNA polymerase assay. On the set-up: species or system Human immunodeficiency virus 1. The gist of the method: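 Heteropolymeric DNA polymerase assay with ATP added at 5 mM. Purified HIV-1 RT at 30–100 pM acts on a plate-bound DNA primer with a 5′-A12-(GTCA)5-3′ template. dATP, dGTP, dCTP and BrdUTP at 1.0 μM each. Incubation 180 min at 33°C. BrdUMP incorporation read via anti-BrdU-AP at 405 nm after NaOH dehybridization. IC50 from seven inhibitor concentrations, at least two experiments in duplicate.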

A short description of assay [2]: Inhibition of HIV1 LAI reverse transcriptase 65R mutant by heteropolymeric DNA polymerase assay. On the set-up: species or system Human immunodeficiency virus 1. In short, it runs like this:
(§1)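 Purified p66/p51 HIV-1 RT, or p66 homodimer for 65R, at 30–100 pM (about 1.5–4.5 mU/well). Plate-bound 18-mer DNA primer on a 50-base 5′-A12-(GTCA)5-3′ DNA template. dATP, dGTP, dCTP and BrdUTP at 1.0 μM each, no ATP. Buffer: HEPES 50 mM pH 7.3, 10 mM MgCl2. Incubation 180 min at 33°C, NaOH dehybridization, anti-BrdU-AP tracer, A405. IC50 from seven inhibitor concentrations, at least two experiments in duplicate.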

Assay [3] in a line: Inhibition of HIV1 reverse transcriptase 41L/67N/70R/210W/215Y mutant in presence of 5 mM ATP by heteropolymeric DNA polymerase assay. On the set-up: species or system Human immunodeficiency virus 1. In short, it runs like this:
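Heteropolymeric DNA polymerase assay with ATP added at 5 mM. Purified HIV-1 RT at 30–100 pM acts on a plate-bound DNA primer with a 5′-A12-(GTCA)5-3′ template. dATP, dGTP, dCTP and BrdUTP at 1.0 μM each. Incubation 180 min at 33°C. IC50 from seven inhibitor concentrations, at least two experiments in duplicate.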

The nature of assay [4]: Inhibition of HIV1 reverse transcriptase 41L/67N/70R/184V/210W/215Y mutant by heteropolymeric DNA polymerase assay. On the set-up: species or system Human immunodeficiency virus 1. The gist of the method: as §1
Assay [5] can be described thus: Inhibition of HIV1 reverse transcriptase 41L/69S-SG/184V/210W/215Y mutant by heteropolymeric DNA polymerase assay. On the set-up: species or system Human immunodeficiency virus 1. The gist of the method: as §1
A short description of assay [6]: Inhibition of HIV1 reverse transcriptase wild type HXB2(a) in presence of 20 uM dNTP by heteropolymeric DNA polymerase assay. On the set-up: species or system Human immunodeficiency virus 1. In short, it runs like this: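 Heteropolymeric DNA assay containing 5 mM ATP on the 5′-A12-(GTCA)5 template, with each dNTP (BrdUTP in place of TTP) at 1 μM or, in the modified version, 20 μM. Mean IC50 from at least two runs in duplicate.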

Assay [7] is described as follows: Inhibition of HIV1 reverse transcriptase 41L/67N/70R/210W/215Y mutant in presence of 1 uM dNTP by heteropolymeric DNA polymerase assay. On the set-up: species or system Human immunodeficiency virus 1. In short, it runs like this: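 DNA polymerase assay with 5 mM ATP and purified HIV-1 RT (HXB2 background) on a plate-bound primer with a 5′-A12-(GTCA)5-3′ template. Each dNTP (dATP, dGTP, dCTP, BrdUTP) is set at either 1 μM or 20 μM. IC50 from at least two experiments in duplicate. Fold change is relative to wild-type RT at the same dNTP level.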

The nature of assay [8]: Inhibition of HIV1 reverse transcriptase wild type HXB2(a) in presence of 5'-A12-(GACT)5-3' by heteropolymeric DNA polymerase assay. On the set-up: species or system Human immunodeficiency virus 1. The gist of the method:
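Heteropolymeric DNA assay with 5 mM ATP and dNTPs (BrdUTP replacing TTP) at 1.0 μM, using an alternative template repeat, 5′-A12-(GACT)5-3′. Run at 33°C for 180 min, followed by NaOH dehybridization and anti-BrdU-AP detection at 405 nm. IC50 reported in μM as the mean of at least two runs in duplicate.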

The nature of assay [9]: Inhibition of HIV1 reverse transcriptase 41L/67N/70R/210W/215Y mutant in presence of 5'-A12-(GTCA)5-3' by heteropolymeric DNA polymerase assay. On the set-up: species or system Human immunodeficiency virus 1. The gist of the method:
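DNA polymerase assay with 5 mM ATP and 1 μM each dATP, dGTP, dCTP and BrdUTP. The 50-base DNA template carries a 5′-A12 tail with a (GTCA)5 or (GACT)5 repeat. IC50 from at least two experiments in duplicate. Fold change is relative to wild-type RT on the same template.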

Assay [10] in a line: Inhibition of HIV1 reverse transcriptase 41L/67N/70R/210W/215Y mutant in presence of 5'-A12-(GACT)5-3' by heteropolymeric DNA polymerase assay. On the set-up: species or system Human immunodeficiency virus 1. In short, it runs like this:
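DNA polymerase assay with 5 mM ATP and 1 μM each dATP, dGTP, dCTP and BrdUTP. The 50-base DNA template carries a 5′-A12 tail with a (GTCA)5 or (GACT)5 repeat. Incubation 180 min at 33°C, NaOH dehybridization, anti-BrdU-AP detection at 405 nm. IC50 from at least two experiments in duplicate. Fold change is relative to wild-type RT on the same template.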

The nature of assay [11]: Inhibition of HIV1 reverse transcriptase wild type HXB2(a) in presence of 3.2 mM ATP by prA/odT assay. On the set-up: species or system Human immunodeficiency virus 1.
Assay [12] can be described thus: Inhibition of HIV1 reverse transcriptase 41L/67N/70R/210W/215Y mutant in presence of 3.2 mM ATP by prA/odT assay. On the set-up: species or system Human immunodeficiency virus 1. In short, it runs like this: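 Buffer: 50 mM HEPES pH 7.3, 10 mM MgCl2, 0.5% Triton X-100, 0.1 mg/ml BSA. Incubation 180 min at 33°C. Product detected with AP-conjugated anti-BrdU at 405 nm. […] Ki from four inhibitor levels. At least two experiments in duplicate.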

Assay [13] is described as follows: Inhibition of HIV1 reverse transcriptase wild type HXB2(b) in presence of 3.2 mM ATP by prA/odT assay. On the set-up: species or system Human immunodeficiency virus 1.
The nature of assay [14]: Inhibition of HIV1 HXB2 reverse transcriptase 41L/67N/70R/215Y/219Q mutant by heteropolymeric DNA polymerase assay.
Assay [15] is described as follows: Inhibition of HIV1 reverse transcriptase 41L/69S-SG/210W/215Y mutant in presence of 5'-A12-(GACT)5-3' by heteropolymeric DNA polymerase assay.
Assay [16] can be described thus: Inhibition of HIV1 reverse transcriptase wild type HXB2(a) by heteropolymeric DNA polymerase assay. On the set-up: species or system Human immunodeficiency virus 1. In short, it runs like this: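 Heteropolymeric assay without ATP: plate-bound 18-mer DNA primer (~110 nM) with 50-mer 5′-A12-(GTCA)5 template (190 nM). dATP, dGTP, dCTP and BrdUTP at 1.0 μM each, in HEPES 50 mM pH 7.3, MgCl2 10 mM. RT 30–100 pM, 33°C for 180 min, then NaOH dehybridization and anti-BrdU-AP tracer read at 405 nm. IC50 from seven triphosphate concentrations; two to four runs in duplicate.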

Assay [17] in a line: Inhibition of HIV1 reverse transcriptase 41L/67N/70R/210W/215Y mutant by heteropolymeric DNA polymerase assay. On the set-up: species or system Human immunodeficiency virus 1. In short, it runs like this:
as §1

Regarding `Cc1cn([C@H]2CO[C@@H](COP(=O)(O)OP(=O)(O)OP(=O)(O)O)O2)c(=O)[nH]c1=O`, the IC50 in assay [1] came out at 1400 nM; in [2], 460 nM; in [3], 500 nM; in assay [4] it was 160 nM; in assay [5], 220 nM; in assay [6], 2000 nM. Also, the IC50 is 500 nM in assay [7]; 310 nM in assay [8]; 500 nM in [9]; 400 nM in assay [10]; 130 nM in [14]; 780 nM in [15]. Also, the Ki in assay [11] was 2.8 nM; in assay [12], 13 nM; in [13] it was 1.8 nM.

For `Cc1cn([C@H]2C[C@H](N=[N+]=[N-])[C@@H](COP(=O)(O)OP(=O)(O)OP(=O)(O)O)O2)c(=O)[nH]c1=O` [ZIDOVUDINE TRIPHOSPHATE], the IC50 in [1] turned out to be 1200 nM; in [16], 180 nM; in assay [17], 140 nM; in assay [5], 210 nM; in assay [14] it was 190 nM. In addition, the Ki came to 5.4 nM in [11], 130 nM in [12] and 4 nM in assay [13].

On to `C[C@H](Cn1cnc2c(N)ncnc21)OCP(=O)(O)OP(=O)(O)OP(=O)(O)O`, for which the IC50 in assay [2] came out at 12000 nM; in [3] it was 13000 nM; in assay [16] it was 1600 nM; in [17], 1400 nM; in assay [4], 1400 nM; in [6], 19000 nM. For the same compound, the IC50 turned out to be 13000 nM in assay [7]; 2800 nM in assay [8]; 13000 nM in [9]; 8600 nM in assay [10]; 17000 nM in [15].

One may read the IC50 as the concentration that gives 50% inhibition. For orientation: Ki means the dissociation constant of the complex between target and ligand, obtained from inhibition or displacement.
